# Results pooled from the literature.
# Lines come from different studies, so protocols differ. pIC50: −log10 of the molar value.
Structure (SMILES),target or system,assay,system,setting,endpoint,value
CC(C)CN(C[C@@H](O)[C@H](Cc1ccccc1)NC(=O)O[C@H]1CO[C@H]2OCC[C@H]21)S(=O)(=O)c1ccc(N)cc1,,,"BALB/c mouse, plasma","intravenous, 25 mg/kg, 1 h",concentration,397 ng/mL
CN(CCC(=O)O)C(=O)c1ccc2c(c1)CC[C@@H]1[C@@H]2CC[C@]2(C)C(c3cncc(F)c3)=CC[C@@H]12,"UDP-glucuronosyltransferase 1A1 (UGT1A1, Homo sapiens, UniProt P22309)","enzyme activity, inhibitor","human, liver microsomes",,pIC50,5.39
CC(C)Oc1cccc(-c2cnc(N3CCC(C(N)=O)CC3)s2)c1,,,"male Swiss mouse, brain","oral, 30 mg/kg, 12 h, single dose",concentration,0 nM
CC(C)(O)c1ccccc1-c1ccc2[nH]c(/C=C/c3ccc(C(F)(F)F)cc3)nc2c1,,,"male human, plasma","oral, 30 mg, single dose, fasted, healthy volunteers",MRT,116 h
CC(C)=CCC[C@@]1(C)C(CC[C@H]2[C@]3(C)CC[C@H](O)C(C)(C)O[C@H]3CC[C@@]2(C)O)=C(C)CC[C@H]1O,KB 3-1,"cell growth or viability, MTT",,72 h,pIC50,< 4.30
COc1ccc(S(=O)(=O)ON=C2C=C(C)C(=O)C(C)=C2)cc1,HMEC,cell growth or viability,,,CC50,> 15.5 µM
CC(C)(Nc1nc(-c2ccccn2)nc2ccccc12)c1ccccn1,,,"female BALB/c mouse, plasma","oral, 50 mg/kg, 4 h",concentration,5060 ng/mL
CC1=CC[C@H]2[C@@H]([C@@H]1CC[C@H]1[C@]3(C)CC[C@H](O)C(C)(C)O[C@H]3CC[C@]1(C)O)C(C)(C)CC[C@]2(C)O,KB 3-1,"cell growth or viability, MTT",,72 h,pIC50,< 4.30
